# Rows were chosen to be rich in hits. Some 1.7% of all compounds tested hit in one or more screens of this group.
# CHRM5 agonist = CHRM5 agonism in calcium assay; P08912; hit rate 0.19% among 360,000; CHO-K1 hM5 cells, Fluo-8 calcium fluorescence; 0% DMSO wells, 100% maximal acetylcholine response; activation, % at 3 µM;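 active = activation above the run's mean over test compounds plus 3 SD, cut at about 23% in these data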;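 note: signal is peak over basal fluorescence ratio across the kinetic read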
# Target sequence (P08912 whole entry, looked up): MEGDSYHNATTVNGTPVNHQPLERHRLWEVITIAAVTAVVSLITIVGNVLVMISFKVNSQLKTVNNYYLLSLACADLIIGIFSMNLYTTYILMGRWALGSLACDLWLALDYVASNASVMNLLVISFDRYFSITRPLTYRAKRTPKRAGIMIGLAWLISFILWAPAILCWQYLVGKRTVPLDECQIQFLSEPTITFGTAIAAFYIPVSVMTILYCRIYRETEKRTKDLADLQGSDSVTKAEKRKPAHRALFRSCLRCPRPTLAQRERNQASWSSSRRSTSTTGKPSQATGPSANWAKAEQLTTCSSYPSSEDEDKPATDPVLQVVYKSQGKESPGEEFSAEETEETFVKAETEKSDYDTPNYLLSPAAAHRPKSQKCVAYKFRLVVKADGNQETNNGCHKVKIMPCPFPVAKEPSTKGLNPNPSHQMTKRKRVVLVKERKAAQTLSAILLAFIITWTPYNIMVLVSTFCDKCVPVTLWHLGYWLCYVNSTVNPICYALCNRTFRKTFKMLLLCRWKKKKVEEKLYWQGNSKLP
# CHRM5 PAM = CHRM5 positive allosteric modulation | activation, % at 3 µM | hit rate 0.3% among 360,000 | AID 624038 | P08912 | CHO-K1 hM5, Fluo-8 calcium, ACh EC20 PAM; 0% = ACh EC20, 100% = ACh EC100;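 active = activation above the run cutoff, the mean activation of all test compounds plus 3 SD, cut at about 18% in these data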
#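 Probe or stimulus: acetylcholine, EC20 level; Assay system: human M5 receptor in CHO-K1 cells; Schedule: compound preincubation 140 s before EC20 acetylcholine addition; Technique: intracellular calcium via Fluo-8 fluorescence; Dosing: single-point, 3 µM nominal; Read-out basis: percent activation from peak-over-basal fluorescence ratio, scaled EC20-to-EC100 acetylcholine; Repeats: one well per compound, no replicates.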
# CHO-K1 Ca antag = nonselective inhibitor or artifact in parental CHO-K1 cells; ATP-induced calcium, Fluo-8 fluorescence; hit rate 0.6% among 360,000; inhibition, % at 3 µM;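 active = inhibition above a per-plate cutoff, the plate's mean sample inhibition plus 3 SD, cut at about 24% in these data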
# M1 PAM parental = M1 PAM counterscreen hit in parental CHO-K1 cells | AID 602247 | ATP EC20, Fluo-8 calcium fluorescence; 0% at ATP EC20, 100% at ATP max | hit rate 0.02% among 360,000 | activation, % at 3 µM;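 active = activation above the run cutoff, the mean activation of all test compounds plus 3 SD, cut at about 40% in these data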;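 note: peak over basal fluorescence ratio in a 140 s read after ATP addition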
# CHO-K1 Ca ag = M1 agonist counterscreen hit in parental CHO-K1 cells. Fluo-8 calcium fluorescence; scaled to maximal ATP response, vehicle zero. activation, % at 3 µM. hit rate 0.48% among 360,000; in the data active = activation above about 15%;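 note: untransfected CHO-K1 host cells lacking M1 receptor as counterscreen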
# M5 antag = CHRM5 antagonism in calcium assay; P08912; CHO-hM5 cells, Fluo-8 calcium fluorescence, ACh EC80; inhibition, % at 3 µM; hit rate 0.59% among 360,000; AID 624040;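 active = inhibition above a per-plate cutoff, the mean of that plate's test compounds plus 3 SD, cut at about 27% in these data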
# Numbers stand for hits; – = inactive; · = not tested or not shown.
SMILES,CHRM5 agonist,CHRM5 PAM,CHO-K1 Ca antag,M1 PAM parental,CHO-K1 Ca ag,M5 antag
Cc1cc(C(=O)CSc2n[nH]c(N)n2)c(C)n1-c1ccc(F)cc1,–,–,–,–,–,–
CCCC(CCC)C(=O)Nc1ccc2c(c1)N(C(=O)CN1CCN(C)CC1)c1ccccc1CC2,–,–,–,–,–,31
OCCN1CCN(CC/C=C2/c3ccccc3CSc3ccccc32)CC1,–,–,–,–,–,–
Cc1cccc(C(C)C)c1NC(=O)c1ccc(CN(c2ccccc2)S(=O)(=O)c2ccccc2)cc1,–,–,26,–,–,–
Cc1cc(C2CC(=O)Nc3ccccc3S2)c(C)s1 (stereo unspecified),–,–,–,–,–,–
CN1CCCC(CC2c3ccccc3Sc3ccccc32)C1 (stereo unspecified),–,–,–,–,–,99
O=C1C[C@@H](c2ccc(O)cc2)Oc2cc(O)cc(O)c21,–,–,–,–,–,–
O=C(NNc1ncnc2sccc12)c1ccc(Cl)cc1,–,–,–,–,–,–
CC(=O)OCCNc1cc(N2CCN(C)CC2)c2noc3c2c1C(=O)c1ccccc1-3,–,–,–,–,–,–
CC/C(=N\NC(=O)Nc1ccccc1)c1ccccc1,–,–,33.6,–,–,–
Brc1ccc(CNc2ccc3ncccc3c2)cc1,–,–,–,–,–,31.7
Cc1nccc(-c2cccc(NC(=O)Nc3ccc(Cl)cc3)c2)n1,–,–,–,–,–,27.7
C/C(=N/NC(=O)Nc1ccccc1)c1ccc(C)cc1,–,–,–,–,–,–
COc1cccc(N2CCN(c3ncnc4c3cnn4-c3ccc(C)cc3C)CC2)c1,–,–,–,–,–,47
CC/C(=N\NC(=O)CSc1ncccn1)c1ccc2c(c1)OCCO2,–,–,26,–,–,–
COc1ccc(C(=O)/C=C2/C(=O)Nc3ccccc32)cc1,–,–,–,–,–,–
COc1ccc(C(C(=O)NC2CCCC2)N(C(=O)c2snc(-c3ccc(F)cc3)c2N)c2ccc(OC)cc2)cc1 (stereo unspecified),–,–,–,–,–,–
O=C(Nc1cccc(Cl)c1)Nc1csc([N+](=O)[O-])c1,–,–,–,–,15.8,28.4
COc1ccc(C(=O)n2nc(C)c(Br)c2C)cc1,–,21,–,–,–,–
CC(C)(C)NC(=O)NC(=O)CSc1nnc(-c2ccccc2F)n1N,–,–,33.3,–,–,–
COc1ccc2nc3c(cc2c1)c(NC(=O)C1CCCO1)nn3CC(C)C (stereo unspecified),–,–,26.1,–,–,–
COc1cccc(-c2nc(-c3ccc4c(c3)-c3ccccc3S4(=O)=O)c(-c3ccccc3)[nH]2)c1OC,–,–,27,–,–,–
COCCN1Cc2cccc(C(=O)Nc3ccc(C)cc3)c2C1=O,–,–,–,–,–,–
COc1ccc(C(=O)Nc2c3c(nn2-c2ccc([N+](=O)[O-])cc2)CS(=O)(=O)C3)cc1,–,–,–,–,18,–
CC(=O)Nc1cccc(-c2nc3ccccc3n2C(C)C(=O)NC(C)(C)C)c1 (stereo unspecified),–,–,·,·,·,–
SMILES,CHRM5 agonist,CHRM5 PAM,CHO-K1 Ca antag,M1 PAM parental,CHO-K1 Ca ag,M5 antag
CCc1cc(=O)oc2cc(OCC(=O)N(CC)CC)c(Cl)cc12,–,–,–,–,–,–
CCOc1ccc(C2CC(c3ccc(OC)cc3)n3ncnc3N2)cc1 (stereo unspecified),–,–,–,–,–,–
Cc1cc(C)nc(NC(=O)C(c2ccccc2)c2ccccc2)c1,–,–,–,–,–,–
CCc1c(C)sc(NC(=O)c2cc(-c3ccc(OC)c(OC)c3)on2)c1C#N,–,–,–,–,–,–
CC1CN(C)C(C)CC1OC(=O)C(c1ccccc1)c1ccccc1 (stereo unspecified),–,–,–,–,–,68
Cc1ccc(-c2nnn(CC(=O)N(CC(=O)NC3CCCCC3)c3cccc(F)c3)n2)o1,–,–,–,–,20.4,–
COc1ccc(C2SCC(=O)N2c2c(C)n(C)n(-c3ccccc3)c2=O)cc1OC (stereo unspecified),–,33,–,–,–,–
COc1ccc(C2CC(c3ccccc3)=NN2c2ccc(S(N)(=O)=O)cc2)cc1 (stereo unspecified),–,–,–,–,–,–
C/C(=N\NC(=O)Nc1ccccc1)c1ccc2ccccc2c1,–,–,–,–,–,33.8
O=C(c1c[nH]c(C(=O)C(Cl)(Cl)Cl)c1)c1ccc(F)cc1F,–,–,–,–,–,27.5
NS(=O)(=O)c1ccc(NC(=O)C2C3C=CC(C3)C2C(=O)O)cc1 (stereo unspecified),–,18,–,–,–,–
Cc1nc2scc(-c3ccccc3)c2c(=O)o1,–,23,–,–,–,–
O=C(Nc1ccccc1)Nc1ccc2ccccc2c1,–,–,–,–,–,33.4
O=C(Nc1ccc2c(c1)OCCO2)C(c1cc2ccccc2o1)N1CCN(C/C=C/c2ccccc2)CC1 (stereo unspecified),–,–,–,46,–,–
Cc1csc2ncc(C(=O)NCc3ccccc3Cl)c(=O)n12,–,–,–,–,–,–
CC(C)C[C@H](NC(=O)OC(C)(C)C)C(=O)N1CCC(C(=O)N[C@@H](Cc2c[nH]c3ccccc23)C(=O)O)CC1,–,–,–,–,–,–
Cc1ccc(CC(=O)N(C)CC(=O)Nc2ccc(N3CCOCC3)cc2)cc1C,–,–,25,–,–,–
COc1cc(S(=O)(=O)N2CCOCC2)cc(C(=O)OCC(=O)NC2CCCCC2)c1OC,–,–,–,–,–,–
O=C(CN1CCCCC1)NC(=O)NC1CCCCC1,–,–,–,–,–,55.1
CCCCNc1c(-c2cccc(-c3cc(C(C)=O)cs3)c2)nc2ccc(C)cn12,–,–,–,–,–,–
CC(=O)c1cc(C#N)c(SCC(=O)OC(C)(C)C)nc1C,–,–,–,–,–,–
CC(=O)Nc1ccc(NC(=O)CC2SC(=O)N(CC(=O)c3ccccc3)C2=O)cc1 (stereo unspecified),–,–,–,–,–,–
CC(C)(C)c1ccc(OCCn2nc(C(=O)O)c3ccccc3c2=O)cc1,–,–,–,–,–,–
O=[N+]([O-])/C=C\c1ccc(N2CCCC2)c(F)c1,63.6,–,–,–,27.1,78.0
CN1CCN(CC(=O)Nc2c(C(=O)c3ccccc3)oc3ccccc23)CC1,–,–,–,–,–,–
Cc1nc(NC(=O)CSc2ccc(-c3nc4ccccc4[nH]3)cn2)sc1C,–,–,–,–,16.0,–
